Screening data: PubChem, Johns Hopkins Ion Channel Center
An excerpt weighted towards active compounds, which were near 3.1% of everything screened.
KCNK3 block: human KCNK3 channel inhibitors, primary screen, CHO cells, FluxOR thallium flux, B-score; Potassium channel subfamily K member 3 (Homo sapiens), O14649; FluxOR fluorescence; hits give low values; B-score at 10 µM; 340,000 tested, 0.84% active; AID 602410, 2012;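 active = B-score under library mean minus 4 SD, starting fluorescence ratio at most library mean plus 5 SD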;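 also: more negative B-score means stronger inhibition of thallium flux through KCNK3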
KCNQ1 pot: potentiators or activators of KCNQ1 channel, primary screen, cell-based, thallium flux, high-throughput. AID 2648, 2010. CHO-K1 KCNQ1, thallium flux FluxOR fluorescence; hits give high values. 310,000 tested, 0.35% active. Potassium voltage-gated channel subfamily KQT member 1 (Homo sapiens), P51787. B-score at 10 µM;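 active = fluorescence ratio B-score, a plate-corrected score, at least three library SD, with initial intensity B-score within 5 SD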
Target sequence (P51787 whole entry, looked up): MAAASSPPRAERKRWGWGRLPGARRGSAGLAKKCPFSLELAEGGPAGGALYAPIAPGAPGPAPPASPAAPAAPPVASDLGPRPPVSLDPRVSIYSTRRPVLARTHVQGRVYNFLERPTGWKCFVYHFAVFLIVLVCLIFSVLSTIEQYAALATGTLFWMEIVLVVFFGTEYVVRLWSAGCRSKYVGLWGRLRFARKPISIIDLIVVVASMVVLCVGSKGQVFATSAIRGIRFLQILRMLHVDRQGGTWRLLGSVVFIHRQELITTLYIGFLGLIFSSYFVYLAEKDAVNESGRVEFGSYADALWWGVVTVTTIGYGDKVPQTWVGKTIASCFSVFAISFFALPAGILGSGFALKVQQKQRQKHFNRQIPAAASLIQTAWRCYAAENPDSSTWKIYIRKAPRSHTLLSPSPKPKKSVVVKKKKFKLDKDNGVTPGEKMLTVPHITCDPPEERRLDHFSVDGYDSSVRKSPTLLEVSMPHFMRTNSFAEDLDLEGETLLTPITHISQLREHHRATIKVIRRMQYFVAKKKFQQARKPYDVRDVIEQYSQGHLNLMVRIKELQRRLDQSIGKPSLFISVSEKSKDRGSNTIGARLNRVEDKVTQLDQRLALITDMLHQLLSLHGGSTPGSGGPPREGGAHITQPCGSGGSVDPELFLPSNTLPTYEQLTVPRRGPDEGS
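assay system = KCNQ1-transfected CHO-K1 cells | medium = assay buffer with matched DMSO | probe or stimulus = depolarizing K+/Tl+ stimulus, K2SO4 and Tl2SO4 each 12.5 mM in 5x stock | dosing = single dose | incubation = dye 90 min, compound 20 min, room temperature | detection = kinetic FluxOR fluorescence, 10 s baseline plus 110 s post-stimulus | evaluation = ratio B score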
KCNQ1 inh: inhibitors of human KCNQ1 channel, primary screen, cell-based, thallium flux, high-throughput; Potassium voltage-gated channel subfamily KQT member 1 (Homo sapiens), P51787; CHO-K1 KCNQ1, FluxOR thallium flux fluorescence; hits give high values; B-score at 10 µM; 310,000 tested, 1.3% active; AID 2642, 2010;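 active = compounds whose thallium flux B-score, printed positive for inhibition, exceeds three library SD while starting fluorescence stays within three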;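 also: channel opened by potassium depolarization with thallium stimulus after 20 min compound exposure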
hERG protect: hERG rescue from dofetilide block, primary screen, cell-based, CHO-hERG, FluxOR thallium flux, dofetilide IC70; Voltage-gated inwardly rectifying potassium channel KCNH2 (Homo sapiens), Q12809; dofetilide IC70 present; activation (rescue from dofetilide block), less the hit threshold, % at 10 µM; 310,000 tested, 0.51% active; AID 1511, 2009;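 active = activation above the mean of controls blocked by dofetilide plus 5 SD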;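 also: thallium influx through hERG after potassium depolarization seen as dye fluorescence rise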
KCNK9 block: KCNK9 potassium channel inhibitors, primary screen, HEK293 cells, thallium flux. Potassium channel subfamily K member 9 (Homo sapiens), Q9NPC2. FluxOR thallium flux fluorescence; hits give low values. B-score at 10 µM. 310,000 tested, 1.2% active. AID 488922, 2010;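 active = ratio B-score over 3 SD below the library mean, with starting fluorescence within 5 SD of its mean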;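 also: negative B-score means less thallium flux so channel inhibition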
KCNK9 block conf: KCNK9 potassium channel inhibitors, confirmation, HEK293 cells, thallium flux, duplicate; shares compounds with KCNK9 block; FluxOR thallium flux fluorescence; inhibition, % at 10 µM; 4,900 tested, 43% active; AID 492992, 2010;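 active = thallium signal inhibited by more than 5 SD of the compound-free buffer control wells, on both duplicate plates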;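 also: 0% = assay buffer control wells without compound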
Kir2-1 spec: mouse Kir2.1 channel inhibition, confirmation, selectivity assay for KCNK9 modulator project, cell-based, HEK293, thallium flux; Kir2.1 cells, FluxOR thallium flux fluorescence; inhibition, % at 10 µM; 4,900 tested, 4% active; shares compounds with KCNK9 block; AID 492993, 2010;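 active = thallium signal drop more than 5 SD beyond the mean of the no-compound control wells, seen in both duplicate plates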;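 also: signal is fluorescence rise after thallium addition divided by baseline fluorescence; plate controls were assay buffer only for no effect and full block by chlorpromazine control for full effect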
KCNK9 uninduced: thallium flux in non-induced HEK293 cells, confirmation, counter-screen for KCNK9 inhibitor project, cell-based, second counter screen, non-induced KCNK9-HEK293 | shares compounds with KCNK9 block | FluxOR thallium flux | inhibition, % at 10 µM | 4,900 tested, 40% active | AID 492997, 2010;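 active = thallium signal drop beyond 5 SD of the untreated control mean, on both duplicate plates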;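 also: plate controls were buffer only IC0 wells for no effect and SID17386958 at its maximal inhibitory level for full effect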
* marks the source's active call; other numbers are inactive results; i = inactive; . = no result shown.

SMILES	KCNK3 block	KCNQ1 pot	KCNQ1 inh	hERG protect	KCNK9 block	KCNK9 block conf	Kir2-1 spec	KCNK9 uninduced
O=C(COC(=O)c1ccccc1NC(=O)c1ccccc1)c1cccc([N+](=O)[O-])c1	i	i	i	-11	-14*	69%*	i	32%*
O=C(c1ccccc1Cl)N1N=C(c2ccc(Br)cc2)CC1c1nc2ccccc2[nH]1 (stereo unspecified)	i	i	i	-7	-8.9*	36%*	i	30%*
CCOC(=O)N1CCN(C(=O)COC(=O)c2cc(Cl)cc(Cl)c2)CC1	i	.	.	.	.	.	.	.
Cc1ccc(CSc2sc(C(=O)c3ccccc3)c(N)c2C#N)cc1	i	i	i	-6	-9*	36%*	i	42%*
COc1ccc(OC)c(NC(=O)Cc2coc3ccc(C)cc23)c1	i	i	i	-6	i	.	.	.
COc1ccc(C(c2nnnn2Cc2ccccc2)N2CCN(c3nc4ccccc4s3)CC2)cc1OC (stereo unspecified)	i	i	i	-10	-8.7*	i	i	i
Cc1cc(Cl)ccc1OC(C)C(=O)Nc1ccc(S(=O)(=O)N2CCOCC2)cc1 (stereo unspecified)	i	i	i	-5	i	.	.	.
COc1ccccc1N1CCN(Cc2cc3c(cc2Br)OCCO3)CC1	i	i	i	-8	i	i	i	i
Cc1ccc(C(=O)NCC(c2ccco2)N2CCc3ccccc3C2)cc1C (stereo unspecified)	i	i	i	-18	i	.	.	.
COCCN(CC(=O)Nc1cccc(C)c1C)C(=O)C1CCN(S(=O)(=O)c2ccccc2)CC1	i	.	.	.	.	.	.	.
N#CC(c1ccccc1)c1ccc(C(=O)c2ccc(F)cc2)cc1 (stereo unspecified)	i	i	i	-7	-9.8*	54%*	i	36%*
CN(C)CC/C=C1\c2ccccc2Sc2ccc(Cl)cc21	i	i	i	-14	i	i	59%*	i
N#Cc1c(Cl)nc(N/N=C/c2ccccc2)c(Cl)c1Cl	i	i	i	-14	i	.	.	.
N#Cc1ccccc1Sc1ccccc1C(=O)OCC(=O)NC12CC3CC(CC(C3)C1)C2	i	i	i	-6	-8.5*	48%*	i	30%*
COc1cc(C2=NOC(C(=O)NCc3cccnc3)C2)cc(OC)c1OC (stereo unspecified)	i	i	i	-2	-8.6*	26%*	i	i
O=C(CSc1ccc2ccccc2n1)c1ccc2c(c1)OCO2	i	i	i	-5	-8.3*	39%*	i	36%*
N#Cc1ccc(-c2ccccc2)nc1SCC(=O)c1cccc(Cl)c1	i	i	i	-7	-8.7*	34%*	i	46%*
Cc1cc(C)c(S(=O)(=O)N/N=C/c2ccc3c(c2)OCO3)c(C)c1	i	i	i	-10	i	.	.	.
CCN(CC)CCOc1ccc(/C(=C(\Cl)c2ccccc2)c2ccccc2)cc1	i	i	11*	-34	i	i	i	i
CCOP(=O)(OCC)C(NC(=O)NS(=O)(=O)c1ccc(C)cc1)c1ccccc1 (stereo unspecified)	i	i	i	-3	i	.	.	.
CCOc1ccc(/C=C2\SC(=S)N(N3C(=O)C4CC4C3=O)C2=O)cc1 (stereo unspecified)	i	i	i	-6	i	.	.	.
O=C(c1ccccc1Sc1ccccc1[N+](=O)[O-])N1CCCCC1	i	i	i	4	i	i	i	i
O=C(c1ccco1)N1CCCC(N2CCN(c3cccc(C(F)(F)F)c3)CC2)C1 (stereo unspecified)	i	i	i	-18	i	i	i	i
COc1ccc(CNc2oc(COc3ccccc3Cl)nc2C#N)cc1	i	i	i	-2	i	.	.	.
CCOC(=O)c1c(NC(=O)CSc2nc3ccc(C)cc3[nH]2)sc2c1CC(C)(C)NC2(C)C	i	i	i	-12	i	.	.	.
SMILES	KCNK3 block	KCNQ1 pot	KCNQ1 inh	hERG protect	KCNK9 block	KCNK9 block conf	Kir2-1 spec	KCNK9 uninduced
Cc1ccc(SCC(=O)OC(C)C(=O)NC2CCCCC2C)c(C)c1 (stereo unspecified)	i	.	.	.	.	.	.	.
COc1ccc(Cl)cc1NC(=O)CN(C)C(=O)Cn1cnnn1	i	.	.	.	.	.	.	.
CCc1ccccc1NC(=O)/C(C#N)=C\c1ccc(Sc2ccccc2)o1	-9.4*	i	i	-3	-11*	40%*	i	49%*
C[C@@H]1O[C@@H](O[C@@H]2[C@@H](O)[C@H](OCCc3ccc(O)c(O)c3)O[C@H](CO)[C@H]2OC(=O)/C=C/c2ccc(O)c(O)c2)[C@H](O)[C@H](O)[C@H]1O	i	.	.	.	.	.	.	.
CCOC(=O)C1CCN(c2nc(-c3ccc(Br)cc3)nc3ccccc23)CC1	i	i	i	-12	-8.8*	i	i	22%*
Cc1cccn2c(/C=N/OCc3cccc(F)c3)c(-c3ccc(Cl)cc3)nc12	i	i	i	-20	i	.	.	.
CC(C)(C)n1nnnc1C(c1ccncc1)N1CCN(c2ccc(O)cc2)CC1 (stereo unspecified)	i	i	i	-7	i	.	.	.
CCOc1cc(C2Nc3ccccc3C(=O)N2c2ccccc2)ccc1O (stereo unspecified)	i	i	i	-4	i	.	.	.
COc1cccc(CNC(=O)CCS(=O)(=O)c2cccc3nsnc23)c1	i	i	i	-3	i	.	.	.
O=C(COc1ccccc1C(=O)O)Nc1ccc(SC(F)F)cc1	i	i	i	-8	i	.	.	.
Cc1nc(SCCOc2ccccc2F)[nH]c(=O)c1Cc1ccccc1	i	i	i	-11	i	.	.	.
O=C(Nc1ccc(Br)cc1)C1CCN(C(=O)c2ccc(F)cc2)CC1	i	i	i	-5	i	i	i	i
O=C(CSc1ncc(C(F)(F)F)cc1Cl)N1CCN(S(=O)(=O)c2ccc(Cl)cc2)CC1	i	i	i	3	i	i	i	i
